High-throughput results (PubChem BioAssay)
A selection: hits, their analogues and other compounds. The true share with any hit is near 2.4%.
mABHD4 FP – inhibitors of mouse ABHD4 | purified mABHD4, FP-Rh probe fluorescence polarization | inhibition, % at 8.92 µM | 370,000 compounds, 0.54% hits | AID 720543;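 active = inhibition exceeding the mean over every tested compound plus 3 SD, cut at about 30% in these data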;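 also: 0% = plate median of compound wells and 100% = S159A mutant with DMSO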
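Material: mouse ABHD4 enzyme, wild type; Benchmarks: S159A mutant high control, sample median low control; Buffer or medium: HEPES pH 7.0, NaCl, Pluronic buffer; Signal: fluorescence polarization; Read-out: percent inhibition of probe binding, normalized to plate controls; Timing: pre-incubation 45 min, probe exposure 60 min, at 25 °C; Dosing: 8.92 µM, single dose.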
PRMT1 inh – blocks human protein arginine methyltransferase 1; inhibition, % at 2.79 µM; Q99873; 370,000 compounds, 1.3% hits; recombinant PRMT1, activity-based probe fluorescence polarization;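 active = inhibition above about 21% made by adding two undisclosed values, limit read from the data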
HTRA1 inh – HTRA1 (human) protease inhibition. Q92743. recombinant HTRA1, FP-rhodamine activity-based probe, fluorescence polarization. inhibition, % at 5.96 µM. 340,000 compounds, 0.5% hits. AID 504803; in the data active = inhibition above about 36%;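 also: 0% = enzyme with DMSO and 100% = wells lacking enzyme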
SIAE inh – blocks human sialic acid acetylesterase; inhibition, % at 9.66 µM; 370,000 compounds, 0.69% hits; SIAE FP-Rh probe binding, fluorescence polarization;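 active = inhibition above a cutoff: mean of compounds within the control limits plus 3 SD of those, cut at about 17% in these data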;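 also: 0% = plate median of compound wells and 100% = probe without SIAE protein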
Target sequence (Q9HAT2 whole entry, looked up): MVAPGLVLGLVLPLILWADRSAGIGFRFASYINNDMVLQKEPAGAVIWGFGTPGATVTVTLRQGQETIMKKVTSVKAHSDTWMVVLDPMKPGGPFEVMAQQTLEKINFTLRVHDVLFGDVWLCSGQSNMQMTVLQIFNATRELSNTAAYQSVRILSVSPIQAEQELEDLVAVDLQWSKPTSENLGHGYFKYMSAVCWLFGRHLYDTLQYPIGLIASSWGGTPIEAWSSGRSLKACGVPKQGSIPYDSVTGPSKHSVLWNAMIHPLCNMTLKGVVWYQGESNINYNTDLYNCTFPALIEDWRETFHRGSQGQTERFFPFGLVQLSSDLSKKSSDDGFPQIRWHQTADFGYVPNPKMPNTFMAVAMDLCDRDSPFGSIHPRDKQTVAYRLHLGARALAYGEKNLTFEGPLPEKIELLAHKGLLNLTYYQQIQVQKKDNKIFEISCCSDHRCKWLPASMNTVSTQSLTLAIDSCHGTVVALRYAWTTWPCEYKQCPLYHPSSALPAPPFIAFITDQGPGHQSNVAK
JMJD2C inh – blocks human GASC-1 demethylase activity. Q9H3R0. 330,000 compounds, 0.069% hits. GST-JMJD2C(1-420) H3K9me3 demethylation, DELFIA europium. inhibition, % at 2.35 µM;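 active = more than half of a compound's replicate wells show inhibition beyond 50%, single wells judged on their own value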;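 also: signal counts dimethyl H3K9 product captured on neutravidin plate; 0% = median of DMSO wells and 100% = 0.3 times that DMSO median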
HTRA1 conf – HTRA1 (human) inhibition, confirmation; shares compounds with HTRA1 inh; recombinant HTRA1, FP-rhodamine activity-based probe, fluorescence polarization; inhibition, % at 5.96 µM; 1,600 compounds, 66% hits; AID 540248;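 active = mean inhibition over three repeats above a set limit taken from the earlier primary screen, cut at about 37% in these data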;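 also: 0% = HTRA1 with DMSO and 100% = wells lacking HTRA1; inhibitors block probe binding so polarization drops and inhibition rises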
mABHD4 conf – confirmation of mouse ABHD4 inhibitors | shares compounds with mABHD4 FP | purified mABHD4, FP-Rh probe fluorescence polarization | inhibition, % at 8.92 µM | 1,800 compounds, 55% hits | AID 720658;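 active = mean inhibition across replicates above the hit cutoff set in the primary screen, cut at about 30% in these data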;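 also: 0% = wild-type ABHD4 with DMSO and 100% = catalytically dead S159A mutant with DMSO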
* = called active by the depositor; / = not tested or not shown.

SMILES	mABHD4 FP	PRMT1 inh	HTRA1 inh	SIAE inh	JMJD2C inh	HTRA1 conf	mABHD4 conf
CCCCCCCCCCOC(=O)Cn1c(COc2cccc(C)c2)[n+](C)c2ccccc21	32.5*	-2.1	38.0*	2.4	9.6	33.4	38.5*
CCOC(=O)c1c(CC(C)C)csc1NC(=O)COC(=O)c1cnc(C)cn1	8.8	-8.2	0.0	4.4	/	/	/
Oc1c(N=Nc2ccccn2)ccc2ccccc12	34.9*	-2.8	51.3*	4.6	-2.5	37.6*	24.8
CN(C)c1cc2c(c(N(C)C)c1)C(=O)c1ccccc1C2=O	40.8*	-0.3	41.2*	-0.4	-2.7	49.6*	33.3*
CCC[C@H]1[C@@H](NC(=O)c2cccc(C(F)(F)F)c2)CC[C@@]23CCCN2C(=O)CCC[C@@H]13	2.3	1.1	/	-3.9	/	/	/
COc1cccc(C#CC2=CC(=O)C[C@H](c3ccc(F)cc3)C2)c1	-0.8	4.4	-41.3	-1.3	/	/	/
O=c1c(-c2ccc([N+](=O)[O-])cc2)coc2c(O)c(O)ccc12	42.2*	38.4*	66.1*	-2.1	-5.2	68.1*	22.1
O=c1cc(-c2ccccc2)oc2ccccc12	-3.2	-4.8	-3.4	0.9	4.7	/	/
CC(C)C[C@@H](CN1CCC[C@H]1CN1C(=O)C(=O)NC[C@@H]1Cc1ccccc1)N1C[C@H](Cc2ccccc2)N(CC2CCCCCC2)C(=O)C1=O	9.0	-1.5	/	1.7	/	/	/
O=[N+]([O-])c1ccc(N=Nc2c(Cl)cc(O)cc2Cl)cc1	76.7*	1.3	67.0*	25.8*	-2.3	72.8*	84.5*
Cc1ccnc(Nc2nc(-c3ccc(O)c(O)c3)cs2)c1	42.0*	2.5	73.5*	15.7	-80.2	85.1*	47.2*
CCCCC(=O)Nc1nc(C)c(-c2csc(Nc3cc(OC)ccc3OC)n2)s1	42.3*	0.5	38.9*	8.4	2.3	25.7	66.4*
Cc1cccnc1Nc1nc(-c2ccc(O)c(O)c2)cs1	35.2*	10.4	80.9*	-6.0	-12.9	69.7*	43.2*
COc1cc(/C=C/C(=O)O)cc(S(=O)(=O)N2CCCc3ccccc32)c1OC	14.2	-1.9	-0.7	-4.0	-7.9	/	/
CCOC(=O)Cc1csc(NC(=O)NC2(C(F)(F)F)Oc3cc(Cl)c(Cl)cc3O2)n1	30.2*	9.5	37.1*	-0.7	0.0	64.2*	12.7
O=C(c1cscn1)N1CCC(Oc2cccnc2)CC1	1.5	0.0	/	-0.5	/	/	/
Cc1cccc(Nc2nc(-c3ccc(O)c(O)c3)cs2)n1	33.6*	0.6	60.0*	3.9	-28.3	59.1*	57.3*
O=C(O)c1ccc2c(c1)C1C=CCC1C(c1ccncc1)N2 (stereo not drawn)	-0.9	-5.1	6.1	0.6	-4.6	/	/
CC1(C)C(=O)CC[C@@]2(C)[C@H]1CC[C@@]1(C)CC3=C(CC[C@@H]12)[C@@]1(C)CCC(=O)C(C)(C)[C@@H]1CC3	/	/	/	/	-0.6	/	/
C#CCNC(=O)C[C@H]1C[C@@]2(C(=O)OC)C(=C[C@H](C(C)(C)C)O[C@@H]2C)N(CCCCCCCC)C1=O	-7.9	5.4	/	4.9	/	/	/
O=C(NCCc1c[nH]c2ccccc12)OCc1cn(Cc2cccc(F)c2F)nn1	-2.4	-1.1	/	-3.8	/	/	/
COc1ccc(OC)c(Nc2nc(-c3sc(NC(=O)CC(C)C)nc3C)cs2)c1	34.9*	4.2	37.1*	9.3	12.4	27.1	54.5*
Oc1ccc(-c2csc(Nc3ccccn3)n2)cc1O	31.3*	6.4	64.3*	13.3	-19.9	79.6*	39.9*
N#Cc1c(N)nc2c3c(sc(=N)c2c1N)NC(=O)CC3c1c(F)cccc1Cl (stereo not drawn)	35.1*	1.4	63.1*	0.1	-2.7	25.0	16.7
CCCCNC(=O)C1(C)CCCCN1C(=O)c1ccc2c(c1)C(C)(C)CCC2(C)C (stereo not drawn)	-9.2	-2.1	/	4.0	/	/	/
SMILES	mABHD4 FP	PRMT1 inh	HTRA1 inh	SIAE inh	JMJD2C inh	HTRA1 conf	mABHD4 conf
Cc1ccnc(Nc2nc(-c3ccc(O)cc3)cs2)c1	7.6	2.4	16.0	6.7	8.0	/	/
CC(C)Nc1ccc(Nc2ccnc3cc4ccccc4cc23)cc1	31.2*	-2.5	38.7*	8.2	-1.5	45.9*	54.5*
COC(=O)Cc1csc(Nc2ccc(Cl)cc2)n1	-2.9	-1.3	0.0	13.8	6.0	/	/
COc1ccc2c(c1)CCc1sc(NC(=O)c3ccco3)nc1-2	/	/	0.4	/	2.6	/	/
O=[N+]([O-])c1cc2no[n+]([O-])c2cc1N1CCCCC1	55.2*	2.1	76.8*	10.9	/	32.5	50.8*
O=C(CSc1n[nH]c(-c2ccccc2)n1)c1ccc(O)c(O)c1	34.4*	15.1	72.3*	11.1	2.4	66.5*	12.9
Nc1nc2ncccc2cc1C(=O)C1=C(c2ccccc2)Cc2ccccc21	-10.9	2.6	/	-3.7	/	/	/
CNc1ccccc1/C(O)=C(\C#N)C(=O)NCc1cccs1	-4.0	-5.3	/	2.6	/	/	/
Cc1cc(SCC(=O)c2ccc(O)c(O)c2)nc2ccccc12	38.5*	23.6*	53.7*	16.0	-2.0	69.2*	19.7
COc1cc(NCCCC(C)N)c2ncccc2c1 (stereo not drawn)	47.0*	4.1	61.6*	44.2*	36.1	11.7	26.8
CCN(CC)c1ccc(N=Cc2c(C)[nH]c3ccccc23)cc1	35.6*	14.5	50.3*	14.1	-14.5	21.6	30.0*
Cc1cccc2c(N=Nc3ccc(S(=O)(=O)Nc4cccc(Cl)c4)cc3[N+](=O)[O-])c(O)[nH]c12	43.0*	1.3	37.2*	3.0	12.7	27.7	-42.7
C[C@H]1[C@@H](NS(=O)(=O)c2ccccc2[N+](=O)[O-])CC[C@@]23CCCN2C(=O)CCC[C@@H]13	1.9	-0.3	/	-5.8	/	/	/
O=C1c2cccc(Cl)c2C(=O)c2c1cccc2N1CCCC1	65.6*	7.0	65.1*	7.9	8.8	64.7*	85.4*
CCCCCCCCN1C(=O)[C@@H](CC(=O)N2CCC(c3ccccc3)CC2)C[C@@]2(C(=O)OC)C1=C[C@H](C(C)C)O[C@@H]2C1CC1	7.8	4.3	/	2.4	/	/	/
O=C1CC(Nc2ccc(N3CCOCC3)cc2)C(=O)N1C1CCCCC1 (stereo not drawn)	27.6	7.2	19.6	8.4	-11.8	/	/
COc1ccc(S[C@]2(C(=O)N3CCN(c4ncccn4)CC3)CC(=O)N[C@@H]2c2ccc(OC)cc2)cc1	1.0	8.0	/	-4.0	/	/	/
O=c1[nH]c2cc3c(cc2cc1CN(Cc1nnnn1CC1CCCO1)C1CCCC1)OCO3 (stereo not drawn)	2.8	0.5	-7.0	-2.7	2.4	/	/
CCN(CC)c1ccc(C=Nc2ccc(C)cc2)c(O)c1	9.7	1.1	-4.6	-3.9	-2.2	/	/
O=c1[nH]c(N/N=C/c2cc3c(cc2[N+](=O)[O-])OCO3)nc2ccccc12	4.1	-1.3	7.3	2.4	-1.2	/	/
Brc1ccc(-c2nc3ccccc3s2)s1	-10.3	0.6	-8.5	-1.2	2.6	/	/
O=C(NNC(=O)OCc1ccccc1)OCc1ccccc1	9.1	1.1	3.3	13.3	/	/	/
